Screens: PubChem, Broad Institute
FGF22 binding = binders of human FGF22 protein, primary screen, FGF22 synaptogenesis inhibitor project, biophysical, thermal shift, single point; AID 651658, 2012; recombinant FGF22 thermal shift, SYPRO orange fluorescence; percent of sucrose octasulfate shift, DMSO zero; 340,000 compounds, 1.5% hits; activity (Tm shift, normalised), % at 9.99 µM;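 active = mean Tm shift, scaled 0 neutral to 100 positive control, at about 1.3% or above, every replicate too, limit read from the data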
ARNT TACC3 PPI = disruptors of ARNT/TACC3 protein interaction, primary screen, biochemical, AlphaScreen, single concentration; Transforming acidic coiled-coil-containing protein 3 (Homo sapiens), Q9Y6A5; inhibition, % at 9.99 µM; AlphaScreen His-ARNT PAS-B/GST-TACC3 binding, luminescence; TACC3 fragment carries E629A point mutation; 390,000 compounds, 0.66% hits;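 active = mean inhibition of replicates at least 50% and at least half of replicates each reaching 50%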;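 also: 0% = complete ARNT plus TACC3 wells and 100% = ARNT alone without TACC3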
PDI turbidity = inhibitors of human PDI, primary screen, biochemical, turbidity, single point, plate reader | Protein disulfide-isomerase (Homo sapiens), P07237 | PDI insulin aggregation turbidity, A650, 90 min | inhibition, % at 10 µM | 350,000 compounds, 0.052% hits | AID 588391, 2011;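 active = mean inhibition across replicates of 30% or more, whatever share of single replicates reach that level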
ERp5 block = inhibitors of ERp5-driven insulin aggregation, primary screen, biochemical, turbidity, absorbance 650 nm, single point; Protein disulfide-isomerase A6 (Homo sapiens), Q15084; 90 min; inhibition, % at 9.99 µM; 350,000 compounds, 0.05% hits; AID 651711, 2012;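 active = mean replicate inhibition above about 25%, with every replicate also reaching it, limit read from the data, passing the limit was not always enough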
Target sequence (Q15084 whole entry, looked up): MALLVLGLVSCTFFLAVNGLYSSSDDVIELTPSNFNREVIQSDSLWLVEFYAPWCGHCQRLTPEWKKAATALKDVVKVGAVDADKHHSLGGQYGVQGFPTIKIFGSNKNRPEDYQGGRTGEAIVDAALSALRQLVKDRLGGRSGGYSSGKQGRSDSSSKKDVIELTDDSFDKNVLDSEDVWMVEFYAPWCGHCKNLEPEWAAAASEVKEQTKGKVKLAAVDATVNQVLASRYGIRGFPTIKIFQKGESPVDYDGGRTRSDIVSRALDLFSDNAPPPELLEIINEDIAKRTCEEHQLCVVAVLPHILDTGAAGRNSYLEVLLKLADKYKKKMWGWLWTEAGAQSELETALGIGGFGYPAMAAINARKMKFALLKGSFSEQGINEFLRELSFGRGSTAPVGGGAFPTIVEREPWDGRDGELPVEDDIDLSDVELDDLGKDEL
MLL AF4-AF9 inh = inhibitors of AF4 peptide binding to AF9, primary screen, biochemical, AlphaScreen, biotin-AF4 peptide, FLAG-AF9, single point. Protein AF-9 (Homo sapiens), P42568. inhibition, % at 10 µM. 350,000 compounds, 0.47% hits;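 active = every replicate reaching a set inhibition limit, whatever the replicate mean, cut at about 25% in these data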;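 also: 0% = plate neutral control median and 100% = total signal loss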
FN deposit inh = inhibitors of fibronectin matrix deposition, primary screen, AH1F cells, Alexa488-fibronectin fluorescence, plate reader; 350,000 compounds, 0.086% hits; inhibition, % at 12.6 µM; AH1F fibroblasts, overnight;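 active = mean inhibition across replicates of 30% or more, regardless of how many single replicates reach that level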;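 also: positive control wells lacked labelled fibronectin entirely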
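Measured by – fluorescence 485/525 nm · System – AH1F fibroblast monolayer, labelled fibronectin deposition · Amount – 10000 cells per well · Buffer or medium – serum-reduced DMEM (2% serum) · Doses – single dose, pinned · Also added – fluorescent fibronectin at 24 nM final · Schedule – 1 h cell attachment, overnight exposure to compound and label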
Active calls of the source: *. Most compounds without a hit are left out; they make up all but 2.1% or so of the library.

For C[C@@H]1CN([C@@H](C)CO)C(=O)c2cc(NC(=O)Nc3cccc4ccccc34)ccc2O[C@H]1CN(C)C(=O)Nc1ccc2c(c1)OCO2 the results were FGF22 binding -0.3, ARNT TACC3 PPI -1.3, ERp5 block 13.9 and MLL AF4-AF9 inh 1.6.
`COc1cccc(C2c3[nH]c4ccccc4c3CCN2Cc2ncc[nH]2)c1` (centres undefined) gave FGF22 binding 0.0, ARNT TACC3 PPI 52.6*, PDI turbidity 1.4, ERp5 block 0.8, MLL AF4-AF9 inh 13.5 and FN deposit inh 6.5.
For O=C(COC(=O)Cc1ccc(Cl)cc1)Nc1c(F)cccc1F the results were FGF22 binding 44.2*, PDI turbidity -0.9, ERp5 block 2.2, MLL AF4-AF9 inh -2.0 and FN deposit inh -2.5.
For CCOc1ccc(OCCSc2ccc(S(=O)(=O)N3CCN(C)CC3)cn2)cc1 the results were FGF22 binding -0.2, PDI turbidity -1.2, ERp5 block 0.8, MLL AF4-AF9 inh 27.0* and FN deposit inh -1.6.
COc1ccc2[nH]c3c(=O)n(Cc4ccc(C(=O)N5CCC(C(N)=O)CC5)cc4)c(=S)[nH]c3c2c1 was read as FGF22 binding 43.0*, ARNT TACC3 PPI 3.1, PDI turbidity 7.5, ERp5 block -4.9, MLL AF4-AF9 inh -3.4 and FN deposit inh 0.4.
`COC(=O)c1sccc1NC(=O)Cc1ccc(OC)cc1` gave FGF22 binding 0.5, ARNT TACC3 PPI 23.3, PDI turbidity 5.6, ERp5 block -8.2, MLL AF4-AF9 inh -2.9 and FN deposit inh 1.4.
Screening Cc1nnc(NC(=O)c2ccc(S(=O)(=O)N3CCCCC3C)cc2)o1 (centres undefined) returned FGF22 binding 0.1, ARNT TACC3 PPI 51.2*, PDI turbidity -3.0, ERp5 block 0.6 and MLL AF4-AF9 inh 1.8.
C/C=C/c1ccc2c(c1)O[C@@H](CN(C)C(=O)Nc1ccc(C(F)(F)F)cc1)[C@@H](C)CN([C@@H](C)CO)S2(=O)=O was read as FGF22 binding 1.3*, ARNT TACC3 PPI 6.5, ERp5 block -2.3, MLL AF4-AF9 inh 3.6 and FN deposit inh 2.4.
For O=C(Nc1ccc(Nc2ccccc2)cc1)N1CCOCC1 the results were ARNT TACC3 PPI 1.7, PDI turbidity 8.3 and FN deposit inh -1.8.
Screening COc1ccc(Nc2ccc(OC)cc2)cc1 returned FGF22 binding 0.2, PDI turbidity -5.4, MLL AF4-AF9 inh 81.0* and FN deposit inh 10.5.
COc1ccccc1C(=O)NNC(=O)c1ccccc1F was read as FGF22 binding 43.7*, ARNT TACC3 PPI 2.0, PDI turbidity 19.9, ERp5 block 0.9, MLL AF4-AF9 inh -2.8 and FN deposit inh -10.7.
`COc1ccc(CN(C)C[C@H]2Oc3c(NS(=O)(=O)c4cn(C)cn4)cccc3C(=O)N([C@H](C)CO)C[C@H]2C)cc1` gave FGF22 binding -0.1, ARNT TACC3 PPI -8.0, ERp5 block 2.1 and MLL AF4-AF9 inh -1.3.
For O=C(/C(=C(\[O-])c1ccccc1)[n+]1ccc2ccccc2c1)c1ccccc1 the results were ARNT TACC3 PPI 49.8*, PDI turbidity -0.5 and FN deposit inh -5.9.
`O=c1ccc(-c2nc3ccccc3n2Cc2ccccc2Cl)c[nH]1` gave FGF22 binding 43.4*, ARNT TACC3 PPI 7.2, PDI turbidity 1.6, ERp5 block -1.7, MLL AF4-AF9 inh 1.3 and FN deposit inh -2.6.
Screening CC(C)NC(=O)N(C)C[C@@H]1Oc2ccc(NC(=O)Cc3cn(C)c4ccccc34)cc2CC(=O)N([C@@H](C)CO)C[C@H]1C returned FGF22 binding 0.1, ARNT TACC3 PPI 4.9, ERp5 block -3.5, MLL AF4-AF9 inh 2.5 and FN deposit inh -5.3.
For CO[C@H]1CN(C)C(=O)c2cc(NC(C)=O)ccc2OC[C@H](C)N(C(=O)Cc2ccccn2)C[C@@H]1C the results were FGF22 binding 0.8, ARNT TACC3 PPI -7.2, ERp5 block -0.3, MLL AF4-AF9 inh inconclusive and FN deposit inh 0.5.
For COc1cc(NC(=O)COc2ccccc2)c(OC)cc1NC(C)=O the results were FGF22 binding 43.1*, ARNT TACC3 PPI 21.3, PDI turbidity 0.1, ERp5 block 1.0, MLL AF4-AF9 inh 0.8 and FN deposit inh -15.7.
